Measurements reported in ChEMBL document CHEMBL1143585, “Synthesis of some cryptolepine analogues, assessment of their antimalarial and cytotoxic activities, and consideration of their antimalarial mode of action” (J Med Chem, 2005).

Experiments:
[1] = tested on: MAC15A; experiment: Cytotoxicity against MAC15A mouse adenocarcinomas of the colon cells; assay type: functional, cell-based
Procedure, shortened: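 MTT assay. MAC15A cells were seeded at 2 × 10^3 per well and attached overnight at 37 °C, 5% CO2. Drugs were dissolved in DMSO and diluted in medium (max 0.1% DMSO), eight wells per concentration, 96 h exposure. MTT (0.5 mg/mL) was then added for 24 h. Formazan was dissolved in DMSO and read at 550 nm. Survival is relative to vehicle control; IC50 from triplicate experiments.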

[2] = tested on: Plasmodium falciparum; experiment: In vitro antiplasmodial activity for Plasmodium falciparum; assay type: functional, organism-based
Procedure, shortened: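 P. falciparum K1 ring-stage cultures in human A+ erythrocytes (RPMI 1640, A+ serum, glucose), at 2.5% hematocrit and 1% parasitemia. Two-fold serial dilutions in duplicate, final DMSO ≤0.5%. Incubated 48 h at 37 °C under 93% N2/3% O2/4% CO2. Growth read as parasite lactate dehydrogenase activity (APAD/NBT, 550 nm). IC50 by linear regression; at least three separate determinations.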

[3] = tested on: MAC15A; experiment: Ratio of cytotoxic to that of antiplasmodial activity was determined; assay type: functional, Mus musculus
[4] = species: Mus musculus; experiment: Mean survival time taken as number of days before illness due to Plasmodium berghei in […] mice (Mus musculus); c=toxic after the 2nd dose; assay type: functional, organism-based
[5] = tested on: Mus musculus; experiment: Mean survival time taken as number of days before illness due to Plasmodium berghei when mice (Mus musculus) treated with 20 mg/kg dose for 4 days; c=toxic after the 2nd dose; assay type: functional, organism-based; parameters: dose 20 mg/kg
[6] = tested on: Mus musculus; experiment: In vivo antimalarial activity of compound against Plasmodium berghei was determined as suppression of parasitaemia in mice (Mus musculus) at 20 mg/kg treated for 4 days; c=toxic after the 2nd dose; assay type: functional, organism-based; parameters: dose 20 mg/kg
[7] = tested on: Mus musculus; experiment: In vivo antimalarial activity of compound against Plasmodium berghei in mice (Mus musculus) at dose of 20 mg/kg treated for 4 days; c = toxic after 2nd dose; assay type: functional, organism-based; parameters: dose 20 mg/kg
[8] = Ionization constant for the compound; assay type: physicochemical
[9] = tested on: Plasmodium falciparum; experiment: Normalized IC50 as product of antiplasmodial IC50 and vacuolar accumulation IC50; assay type: functional, organism-based
[10] = target: T1, Histidine-rich protein PFHRP-II (Plasmodium falciparum) (UniProt P05227); experiment: Antiplasmodial activity as IC50 against Beta-hematin formation; assay type: functional
T1 sequence (whole entry): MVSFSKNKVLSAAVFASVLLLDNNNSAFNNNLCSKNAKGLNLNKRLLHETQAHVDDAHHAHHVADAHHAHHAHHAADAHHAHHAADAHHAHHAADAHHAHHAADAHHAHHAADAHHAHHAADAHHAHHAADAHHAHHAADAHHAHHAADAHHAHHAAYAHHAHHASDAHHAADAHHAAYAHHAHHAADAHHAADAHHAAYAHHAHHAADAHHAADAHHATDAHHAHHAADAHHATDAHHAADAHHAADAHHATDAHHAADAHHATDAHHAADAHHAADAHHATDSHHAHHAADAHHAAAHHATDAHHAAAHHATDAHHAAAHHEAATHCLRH
Procedure, shortened: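 β-Hematin inhibition (BHIA) assay: hemin (0.4 µmol/well) in DMSO with compound at 0.25–2 (or 4) molar equivalents to hemin, in triplicate. Final DMSO was 25%. Formation started with 8 M acetate buffer pH 5.0, then 37 °C for 18 h. The centrifuged pellet was dissolved in 0.1 M NaOH and read at 405 nm. BHIA50 is the drug equivalents relative to hemin giving 50% inhibition.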

[11] = tested on: Plasmodium falciparum; experiment: […] accumulation into acidic parasitic food vacuole at pH=5.5; assay type: functional
[12] = tested on: Mus musculus; experiment: In vivo antimalarial activity of compound against Plasmodium berghei in mice (Mus musculus) at dose of 25 mg/kg treated for 4 days; assay type: functional
Procedure, shortened: (§1)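 Peters 4-day suppressive test in female BALB/c mice (18–20 g), five per group. Mice were infected iv with 1 × 10^7 P. berghei ANKA-infected erythrocytes. Drug was given ip daily for four consecutive days. Blood smears were taken on day 5, and % parasitemia suppression was calculated against untreated infected controls. Survival was recorded as days until signs of malaria illness.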

[13] = tested on: Mus musculus; experiment: In vivo antimalarial activity of compound against Plasmodium berghei was determined as suppression of parasitemia in mice (Mus musculus) at 25 mg/kg treated for 4 days; assay type: functional; procedure, shortened: as §1
[14] = species: Mus musculus; experiment: Mean survival time taken as number of days before illness due to Plasmodium berghei in untreated mice (Mus musculus); assay type: functional
Procedure, shortened: (§2)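 Peters' 4-day suppressive test in female BALB/c mice (18-20 g), five per group. Each mouse got 1 × 10^7 P. berghei ANKA-infected erythrocytes iv. Drug was given ip in 0.2 mL daily for 4 consecutive days. Survival time was the number of days before signs of malaria illness, compared with untreated infected controls.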

[15] = tested on: Mus musculus; experiment: Mean survival time taken as number of days before illness due to Plasmodium berghei when mice (Mus musculus) treated with 25 mg/kg dose for 4 days; assay type: functional; procedure, shortened: as §2
[16] = tested on: Mus musculus; experiment: Mean survival time taken as number of days before illness due to Plasmodium berghei when mice (Mus musculus) treated with 12.5 mg/kg dose for 4 days; assay type: functional; procedure, shortened: as §2
[17] = tested on: Mus musculus; experiment: In vivo antimalarial activity of compound against Plasmodium berghei in mice (Mus musculus) at dose of 3.125 mg/kg treated for 4 days; assay type: functional; procedure, shortened: as §1
[18] = tested on: Mus musculus; experiment: In vivo antimalarial activity of compound against Plasmodium berghei was determined as suppression of parasitemia in mice (Mus musculus) at 6.25 mg/kg treated for 4 days; assay type: functional; procedure, shortened: as §1
[19] = tested on: Mus musculus; experiment: Mean survival time taken as number of days before illness due to Plasmodium berghei when mice (Mus musculus) treated with 6.25 mg/kg dose for 4 days; assay type: functional; procedure, shortened: as §2
[20] = tested on: Mus musculus; experiment: In vivo antimalarial activity of compound against Plasmodium berghei in mice (Mus musculus) at dose of 12.5 mg/kg treated for 4 days; assay type: functional; procedure, shortened: as §1
[21] = tested on: Mus musculus; experiment: In vivo antimalarial activity of compound against Plasmodium berghei in mice (Mus musculus) at dose of 6.25 mg/kg treated for 4 days; assay type: functional; procedure, shortened: as §1
[22] = tested on: Mus musculus; experiment: Mean survival time taken as number of days before illness due to Plasmodium berghei when mice (Mus musculus) treated with 3.125 mg/kg dose for 4 days; assay type: functional; procedure, shortened: as §2
[23] = tested on: Mus musculus; experiment: In vivo antimalarial activity of compound against Plasmodium berghei was determined as suppression of parasitemia in mice (Mus musculus) at 3.125 mg/kg treated for 4 days; assay type: functional; procedure, shortened: as §1
[24] = tested on: Plasmodium falciparum; experiment: […] accumulation into acidic parasitic food vacuole (pH=5.5) relative to Cryptolepine; assay type: functional
Procedure, shortened: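 Calculated from each compound's spectrophotometric pKa via a pH-trapping equation, assuming food-vacuole pH 5.5 and external pH 7.4. The result is expressed relative to cryptolepine's ratio. pKa came from UV spectra (0.05 mg mL-1) in at least seven buffers of pH 5.8–13.0, plus 0.1 M NaOH and 0.1 M HCl. pKa was taken as the midpoint of the λmax absorbance plot. Two experiments per compound.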

[25] = tested on: Mus musculus; experiment: In vivo antimalarial activity of compound against Plasmodium berghei was determined as suppression of parasitemia in mice (Mus musculus) at 12.5 mg/kg treated for 4 days; assay type: functional; procedure, shortened: as §1

SMILES | IC50 ([1]; Mus musculus, MAC15A) | IC50 ([2]; Plasmodium falciparum) | Ratio [3] | pKa [8] | BHIA50 [10] | Vascular accumulation ratio [11] | also measured
Cc1ccc2cc3[nH]c4ccc(Br)cc4c3[n+](C)c2c1.[Cl-] | 5210 nM | 260 nM | 20 | – | – | – | –
C[n+]1c2ccccc2cc2[n-]c3ccccc3c21.Cl [CRYPTOLEPINE HYDROCHLORIDE] | 3950 nM | 440 nM | 8.98 | – | – | – | Mean survival time [4]: Toxic after second dose; Mean survival time [5]: Toxic after second dose; Suppression of parasitemia [6]: Toxic after second dose; Parasitemia [7]: Toxic after second dose
C[n+]1c2ccccc2cc2[nH]c3c([N+](=O)[O-])cccc3c21.[Cl-] | – | – | – | 9.6 | 0.84 | 78.94 | IC50 [9]: 6850 nM
C[n+]1c2ccc(Cl)cc2cc2[nH]c3ccccc3c21.[Cl-] | 2240 nM | 166 nM | 13.5 | – | – | – | –
Cc1ccc2cc3[nH]c4ccccc4c3[n+](C)c2c1.[Cl-] | 3510 nM | 149 nM | 23.6 | – | – | – | –
C[n+]1c2ccccc2cc2[nH]c3cc(Cl)ccc3c21.[Cl-] | – | – | <8.15 | – | – | – | IC50 ([1]; mac15a): 8150 nM; IC50 [2]: > 1000 nM
C[n+]1c2ccc(Br)cc2cc2[nH]c3ccc([N+](=O)[O-])cc3c21.[Cl-] | 1030 nM | 70 nM | 14.7 | – | – | – | Parasitemia [12]: 1.34%; Suppression of parasitemia [13]: 90.75%; Mean survival time [14]: 6.4 days; Mean survival time [15]: 13 days
C[n+]1c2ccc(Br)cc2cc2[nH]c3ccccc3c21 | – | – | – | 10.2 | 0.63 | 79.3 | –
C[n+]1c2c(Cl)cccc2cc2[nH]c3ccccc3c21.[Cl-] | 3540 nM | 4690 nM | 0.76 | – | – | – | –
C[n+]1c2ccc(Cl)cc2cc2[nH]c3ccc(Br)cc3c21.[Cl-] | 1730 nM | 30 nM | 57.7 | – | – | – | Parasitemia [12]: 0.97%; Suppression of parasitemia [13]: 91.85%; Mean survival time [14]: 11.8 days; Mean survival time [15]: 15.4 days
C[n+]1c2ccc(Br)cc2cc2[nH]c3ccc(Br)cc3c21.[Cl-] | – | – | 123 | 9.1 | 1.53 | 77.9 | Mean survival time [16]: 11.8 days; Parasitemia [12]: 1.24%; Parasitemia [17]: 12.1%; Suppression of parasitemia [18]: 46.7%; Mean survival time [19]: 11.6 days; Parasitemia [20]: 3.55%; Suppression of parasitemia [13]: 91.4%; Mean survival time [14]: 10 days; Parasitemia [21]: 7.67%; Mean survival time [22]: 10 days; Suppression of parasitemia [23]: 15.9%; Mean survival time [15]: 15 days; Ratio [24]: 0.99; Suppression of parasitemia [25]: 75.4%
C[n+]1c2ccccc2c(Cl)c2[nH]c3cc(Cl)ccc3c21 | – | – | – | 7.35 | 0.96 | 37.94 | IC50 [9]: 12900 nM
